STEP block – STEP (human) phosphatase inhibition; P54829; recombinant STEP, OMFP fluorogenic substrate, fluorescence; inhibition, % at 20 µM; 360,000 compounds, 0.25% hits; AID 588621;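 active = inhibition at 20 µM, scaled per plate between control wells, above about 37%, limit read from the data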;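 also: 0% = DMSO with enzyme and substrate and 100% = substrate only without enzyme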
Target sequence (P54829 whole entry, looked up): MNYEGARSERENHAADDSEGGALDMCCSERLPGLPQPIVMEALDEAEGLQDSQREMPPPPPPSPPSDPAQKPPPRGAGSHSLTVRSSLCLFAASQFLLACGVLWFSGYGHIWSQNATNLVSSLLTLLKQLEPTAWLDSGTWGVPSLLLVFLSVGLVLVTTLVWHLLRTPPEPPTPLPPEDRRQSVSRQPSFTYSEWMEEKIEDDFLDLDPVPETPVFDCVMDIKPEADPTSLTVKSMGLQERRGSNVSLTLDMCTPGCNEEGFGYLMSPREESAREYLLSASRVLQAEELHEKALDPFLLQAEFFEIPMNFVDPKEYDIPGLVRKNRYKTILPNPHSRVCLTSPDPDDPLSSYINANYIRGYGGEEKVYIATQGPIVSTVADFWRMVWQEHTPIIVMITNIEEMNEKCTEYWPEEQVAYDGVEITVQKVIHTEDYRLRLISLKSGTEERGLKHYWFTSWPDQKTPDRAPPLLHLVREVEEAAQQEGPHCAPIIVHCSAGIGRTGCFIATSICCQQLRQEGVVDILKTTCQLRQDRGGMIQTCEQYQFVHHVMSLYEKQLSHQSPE
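Assay system: isolated STEP enzyme. Buffer or medium: pH 6.0 Bis-Tris with DTT and Tween 20. Also added: fluorogenic phosphatase substrate OMFP at 25 µM final. Dosing: 20 µM, 1% DMSO. Timing: 20 min reaction, room temperature, in the dark. Measured by: fluorescence intensity, excitation 480 nm, emission 540 nm. Evaluation: normalized % inhibition.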
LMPTP inh – blocks human LMPTP phosphatase | P24666 | recombinant LMPTP-A, OMFP fluorogenic substrate, fluorescence intensity | inhibition, % at 20 µM | 360,000 compounds, 0.22% hits;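 active = compounds that cut the enzyme signal by at least half of the control window in the single-dose screen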;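 also: plate controls were DMSO wells with enzyme plus substrate for no effect and substrate without enzyme for full effect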
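Test system: LMPTP-A, protein tyrosine phosphatase of low molecular weight; Input: 0.625 nM enzyme; Incubation: 50 min dark incubation at room temperature; Signal: endpoint fluorescence intensity from OMFP dephosphorylation; Read-out basis: % inhibition versus control wells.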
Scp1 inh – inhibitors of human Scp-1 phosphatase. Q9GZU7. Recombinant Scp1, phosphopeptide, malachite green phosphate absorbance. inhibition, % at 20 µM. 340,000 compounds, 0.88% hits. AID 493091;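 active = inhibition above about 50% at 20 µM, limit read from the data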;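 also: plate controls were DMSO wells with enzyme for no effect and wells lacking enzyme for full effect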
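Test system – truncated SCP-1 phosphatase (76-261aa) · Reagent – Phosphorylated 17-residue peptide substrate · Incubation – 45 min room-temperature reaction, 5 min colour, 30 min stabiliser · Detection – colorimetric phosphate reagent with accelerator and stabiliser, absorbance at 630 nm · Measure – % inhibition at 20 µM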
DNMT1 inh – inhibitors of human DNMT1; P26358; DNMT1 molecular beacon, Hinp1I cleavage, fluorescence; inhibition (reported as % activation of signal), % at 10 µM; 360,000 compounds, 0.83% hits; AID 588458; in the data active = inhibition above about 50%
SUMO1 PPI mod – modulators of human SUMO1-mediated protein-protein interactions. inhibition, % at 20 µM. P63165. SUMO1 binding to a labelled peptide, TR-FRET, 1 h. AID 602429. 360,000 compounds, 0.33% hits; in the data active = inhibition above about 37%
STEP inh conf – confirmation of human STEP phosphatase inhibitors | shares compounds with STEP block | recombinant STEP, OMFP fluorogenic substrate, fluorescence | inhibition, % at 20 µM | 520 compounds, 32% hits; call rule not given here;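 also: 0% = enzyme with substrate plus DMSO and 100% = substrate without enzyme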
* = called active by the depositor; / = no result given. The list is not random: actives were taken first. Their share in the collection is about 1.7%.

SMILES	STEP block	LMPTP inh	Scp1 inh	DNMT1 inh	SUMO1 PPI mod	STEP inh conf
O=C1NC(=S)SC1=Cc1ccccc1Cl	-1	2	5	3	1	/
O=c1cc(-c2ccccc2Cl)oc2ccc([N+](=O)[O-])c(O)c12	2	13	4	6	-2	/
Cc1ccsc1C(=O)NNC(=O)COc1ccccc1Cl	0	0	-3	-1	7	/
O=S(CC(O)c1ccccc1)c1ccccc1 (configuration not stated)	3	0	/	-1	5	/
COCc1ccc(C(=O)N2CCCC(C(=O)c3ccc(SC)cc3)C2)o1 (configuration not stated)	0	-1	-1	3	3	/
S=C1NC2=C(CCCC2=C2SCCS2)C(c2ccccc2)N1 (configuration not stated)	70*	0	1	-4	-14	60*
CN1CCN(C(=S)c2ccc(N(C)C)cc2)CC1	83*	0	-2	0	-1	27
COc1cccc(C2CC3(CC(C)(C)NC(=S)N3)Oc3cc(O)ccc32)c1 (configuration not stated)	112*	1	-1	9	2	-5
COc1ccc(C(=O)c2ccccc2CN2C(=O)c3ccccc3C2=O)cc1	-1	-1	0	-5	-16	/
N#C/C(=C/c1ccc(OCc2ccc(C(=O)O)cc2)c(Br)c1)c1cccc(F)c1	94*	86*	50*	93*	20	16
CCCCCN(C(=O)CSc1n[nH]c(-c2ccc(C)cc2)n1)c1c(N)n(CCCC)c(=O)[nH]c1=O	-2	-8	-7	4	1	/
O=C(NC1CCCCCC1)C(=S)NC1CCCCC1	57*	-1	-6	2	0	31*
CSc1ccc(CNC(=O)C2(C)CCCN(C(C)C)C2)cc1 (configuration not stated)	-4	1	/	4	9	/
COc1cccc(C(=O)N/N=C(\C)c2ccc(NC(=O)Cc3ccccc3)cc2)c1OC	-2	-2	-8	2	-2	/
CN1CCN(C(=S)c2ccc(Br)cc2)CC1	80*	1	-1	0	0	43*
O=C(NCCc1ccc(OC(F)F)cc1)C1CC(=O)N(c2ccc3c(c2)OCCO3)C1 (configuration not stated)	0	-1	0	1	1	/
Cc1cc(C)c(NC(=S)N2CCC(N(C)CC3CCCO3)CC2)c(C)c1 (configuration not stated)	86*	-5	-6	1	2	30
CCOc1ccc(N2C(=O)c3cccnc3C2Nc2ccc(F)cc2)cc1 (configuration not stated)	52*	-1	-4	-6	1	26
Cc1n[nH]c(=O)nc1NCc1ccc(Cl)cc1	39*	-2	0	3	-2	20
C=C(C)COc1ccc2c(CC)cc(=O)oc2c1	118*	0	-1	1	0	1
Cc1cccc(OCC(=O)OC(C)C(=O)Nc2ccc(S(=O)(=O)N3CCCCC3)cc2)c1 (configuration not stated)	-3	1	-8	-5	0	/
Nc1c(C(=O)c2ccc(Br)cc2)oc2ccccc12	43*	0	-10	-4	-6	19
CC(C)[C@@H](C(=O)N[C@@H](CCc1ccc(O)cc1)C(=O)O)N(C)C(=O)[C@H](CO)NC(=O)[C@@H](O)[C@H](N)CCCCCCCCl	-1	-1	/	-6	3	/
Cc1ccc(-c2csc3ncn(CC#N)c(=O)c23)cc1C	20	11	48	21	23	/
O=C(CCN1CCC(c2ccc(Cl)s2)=N1)c1ccc(Cl)s1	58*	12	-1	19	6	-1
SMILES	STEP block	LMPTP inh	Scp1 inh	DNMT1 inh	SUMO1 PPI mod	STEP inh conf
O=C(N/N=C/c1ccncc1)c1cccc(S(=O)(=O)Nc2ccc(Cl)cc2)c1	74*	26	11	3	79*	95*
CC(C)OCCCNC(=S)Nc1ccc(S(N)(=O)=O)cc1	83*	-2	-1	2	2	36*
CC1(C(=O)NCc2ccccc2)CCC(=O)N1C1CC1 (configuration not stated)	-1	-3	/	3	6	/
CN1CCN(C(=S)c2ccc([N+](=O)[O-])cc2)CC1	80*	1	-7	-2	-24	34
O=C(Nc1ccc([N+](=O)[O-])cc1)Nn1cnnc1	0	-1	-4	2	-16	/
COCCNC(=O)CSc1ccccc1C(=O)NC1CCSc2ccccc21 (configuration not stated)	1	0	-4	-2	12	/
NS(=O)(=O)c1ccc(NC(=S)NCCc2ccccc2)cc1	52*	0	-21	2	0	38*
CC1CCN(C(=O)CN(c2ccc3c(c2)OCCO3)S(=O)(=O)c2ccccc2)CC1	0	2	-5	1	2	/
COC(=O)CNC(=O)C1CCC(CNS(=O)(=O)c2cccc3nsnc23)CC1 (configuration not stated)	-1	0	-1	3	-34	/
Cc1cccc(N2CCN(C(=O)CCNS(=O)(=O)c3ccc4c(c3)oc(=O)n4C)CC2)c1C	74*	0	7	-2	-3	1
O=C(COC(=O)Cc1ccc(Cl)c(Cl)c1)Nc1ccc2[nH]c(=O)[nH]c2c1	0	1	-7	-2	23	/
Clc1cc(/C=N\NC2=NCCN2)cc(Cl)n1	0	-2	0	1	-14	/
CCc1ccc(NC(=O)Cc2cn(C)c3ccccc23)cc1	44*	5	-6	0	-1	48*
COc1ccc(C(=O)Nc2ccc(/C(C)=N/NC(=O)c3ccncc3)cc2)cc1	82*	54*	/	22	-6	19
Cc1nn2c(CN(C(=O)COc3ccccc3)c3ccccc3)nnc2c2ccccc12	122*	0	3	-1	7	-1
CSc1ccc(C(=S)N2CCN(C)CC2)cc1	73*	-1	-6	-5	-1	26
CC1CCCCC1NC(=O)CSc1nnc(C(F)(F)F)n1C (configuration not stated)	-4	-2	/	2	0	/
Clc1ccc(N2O[C@H]3C=C[C@@H]2C3)nc1	-7	-1	/	-11	-8	/
CC(=O)N1CCC(N(CCN2CCOCC2)C(=S)Nc2ccc(C)cc2)CC1	63*	-3	-5	0	2	21*
COc1ccc(Br)cc1/C=C/C(=O)NC(=S)Nc1ccc(Cl)c(C(=O)O)c1	62*	2	8	1	18	8
CCCCNS(=O)(=O)c1cc(-c2nn(C)c(=O)c3ccccc23)ccc1C	58*	15	46	20	-4	27
COc1ccc(/C=C(/NC(=O)c2ccc(C)cc2)C(=O)NCc2ccncc2)cc1	-2	-2	-6	4	-4	/
COc1cc(NC(=S)N2CCN(C)CC2)c(OC)cc1Cl	42*	-3	-2	-5	2	28*

Compound activity (PubChem BioAssay)
